Converted amounts (≈) assume the structure as drawn. The source made the active and inactive calls. The calls are words filed in the database; no cut-off is given here.
Experiments:
Cryptococcus neoformans = experiment: Antifungal activity against Cryptococcus neoformans after 72 hrs; type: functional
Summary of the method: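 NCCLS-based broth dilution against C. neoformans. Test agents were in DMSO in growth medium, inoculated and held at 35 °C, and MIC80 was read at 72 h. MIC80 is the first well with roughly 80% less growth than the drug-free well. Each value averages three replicate tests.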

Candida albicans [1] = experiment: Antifungal activity against Candida albicans SCY0109 after 24 hrs; type: functional; conditions: SCY0109, 24 h
Summary of the method: (§1)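 Broth dilution MIC per NCCLS recommendations. Compounds were dissolved in DMSO in growth medium, then inoculated and incubated at 35 °C, with growth read at 24 h for C. albicans. MIC80 is the first well showing about 80% growth reduction versus the drug-free well. Values are the mean of three replicate tests.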

Candida parapsilosis = experiment: Antifungal activity against Candida parapsilosis after 5 to 7 days; type: functional; conditions: Lodderomyces parapsilosis
Candida tropicalis = experiment: Antifungal activity against Candida tropicalis after 24 hrs; type: functional
Summary of the method: (§2)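 MIC measured by broth dilution per NCCLS recommendations. Compounds were dissolved in DMSO in growth medium, inoculated and incubated at 35 °C. MIC80 is the first well with approximately 80% lower growth than the drug-free well. Values are the mean of three replicate tests.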

Trichophyton rubrum = experiment: Antifungal activity against Trichophyton rubrum after 5 to 7 days; type: functional
Summary of the method: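 Broth dilution per NCCLS recommendations against an ATCC strain; compounds dissolved in DMSO in growth medium; incubated at 35 °C. MIC80 is the first well with about 80% growth reduction versus the drug-free well, read at 5–7 days for filamentous fungi. Values are the mean of three replicate tests.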

Pichia kudriavzevii = experiment: Antifungal activity against Candida krusei after 5 to 7 days; type: functional; summary of the method: as §2
Nakaseomyces glabratus = experiment: Antifungal activity against Candida glabrata after 5 to 7 days; type: functional
Nannizzia gypsea = experiment: Antifungal activity against Microsporum gypseum after 5 to 7 days; type: functional
Summary of the method: (§3)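 Filamentous fungi were tested by broth dilution following NCCLS recommendations. Compounds were dissolved in DMSO in growth medium, inoculated and incubated at 35 °C, with MIC80 read after 5–7 days. MIC80 is the first well with approximately 80% growth reduction relative to the drug-free well. Results are the mean of three replicates.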

Candida albicans [2] = experiment: Antifungal activity against Candida albicans SC5314 after 24 hrs; type: functional; conditions: SC5314, 24 h; summary of the method: as §1
Aspergillus fumigatus = experiment: Antifungal activity against Aspergillus fumigatus after 5 to 7 days; type: functional; summary of the method: as §3
Candida albicans [3] = experiment: Antifungal activity against Candida albicans SC5314 infected in ICR mouse assessed as increase in host survival at 1 mg/kg, po qd for 7 days starting from 2 hrs post infection measured up to 20 days; type: functional, organism-based
Summary of the method: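 Male ICR mice (18–22 g, ten per group) were immunosuppressed with intraperitoneal cyclophosphamide 100 mg/kg once daily for 3 days. They were then infected with 0.4 ml of […] C. albicans SC5314. Oral dosing in 0.5% carboxymethylcellulose suspension began 2 h post-infection, with vehicle-only controls. Read-out was mean survival days over 20 days.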

| Structure (SMILES) | MIC80 (Cryptococcus neoformans) [µg/mL] | MIC80 (Candida albicans [1]) [µg/mL] | MIC80 (Candida parapsilosis) [µg/mL] | MIC80 (Candida tropicalis) [µg/mL] | MIC80 (Trichophyton rubrum) [µg/mL] | MIC80 (Pichia kudriavzevii) [µg/mL] | MIC80 (Nakaseomyces glabratus) [µg/mL] | MIC80 (Nannizzia gypsea) [µg/mL] | MIC80 (Candida albicans [2]) [µg/mL] | MIC80 (Aspergillus fumigatus) [µg/mL] | Activity (Candida albicans [3]) |
| --- | --- | --- | --- | --- | --- | --- | --- | --- | --- | --- | --- |
| C[C@@H](c1ncncc1F)[C@](O)(Cn1cncn1)c1ccc(F)cc1F [VORICONAZOLE] | 0.0312 (≈ 0.0895 µM) | 0.0156 (≈ 0.0447 µM) | 0.0312 (≈ 0.0895 µM) | 0.25 (≈ 0.716 µM) | 0.125 (≈ 0.358 µM) | 0.25 (≈ 0.716 µM) | 0.0312 (≈ 0.0895 µM) | 0.25 (≈ 0.716 µM) | 0.0312 (≈ 0.0895 µM) | 0.25 (≈ 0.716 µM) | – |
| C[C@@H](N(C)C1CC1)[C@](O)(Cn1cncn1)c1ccc(F)cc1F | 0.125 (≈ 0.388 µM) | – | – | – | – | – | – | – | 0.125 (≈ 0.388 µM) | 8 (≈ 24.8 µM) | – |
| C[C@@H](n1cc(-c2cccc(Br)c2)nn1)[C@](O)(Cn1cncn1)c1ccc(F)cc1F | 1 (≈ 2.1 µM) | – | – | – | – | – | – | – | 0.5 (≈ 1.05 µM) | > 64 | – |
| CCN[C@H](C)[C@](O)(Cn1cncn1)c1ccc(F)cc1F | 0.5 (≈ 1.69 µM) | – | – | – | – | – | – | – | 0.5 (≈ 1.69 µM) | 32 (≈ 108 µM) | – |
| OC(Cn1cncn1)(Cn1cncn1)c1ccc(F)cc1F [FLUCONAZOLE] | 2 (≈ 6.53 µM) | 0.25 (≈ 0.816 µM) | 0.5 (≈ 1.63 µM) | 32 (≈ 104 µM) | 1 (≈ 3.27 µM) | 32 (≈ 104 µM) | 1 (≈ 3.27 µM) | 8 (≈ 26.1 µM) | 1 (≈ 3.27 µM) | > 64 | Active |
| C[C@@H](n1cc(-c2ccncc2)nn1)[C@](O)(Cn1cncn1)c1ccc(F)cc1F | 1 (≈ 2.52 µM) | – | – | – | – | – | – | – | 1 (≈ 2.52 µM) | > 64 | – |
| C[C@@H](NC1CC1)[C@](O)(Cn1cncn1)c1ccc(F)cc1F | 0.0156 (≈ 0.0506 µM) | 0.0078 (≈ 0.0253 µM) | 0.25 (≈ 0.811 µM) | 0.5 (≈ 1.62 µM) | 0.0625 (≈ 0.203 µM) | 0.5 (≈ 1.62 µM) | 0.0156 (≈ 0.0506 µM) | 0.125 (≈ 0.405 µM) | 0.0156 (≈ 0.0506 µM) | 1 (≈ 3.24 µM) | – |
| C[C@@H](n1cc(-c2ccc(N)cc2)nn1)[C@](O)(Cn1cncn1)c1ccc(F)cc1F | 0.5 (≈ 1.22 µM) | – | – | – | – | – | – | – | 0.5 (≈ 1.22 µM) | > 64 | – |
| C[C@@H](NCc1ccccc1)[C@](O)(Cn1cncn1)c1ccc(F)cc1F | 0.125 (≈ 0.349 µM) | – | – | – | – | – | – | – | 0.0312 (≈ 0.0872 µM) | 1 (≈ 2.79 µM) | – |
| C[C@@H](n1cc(-c2ccccc2Cl)nn1)[C@](O)(Cn1cncn1)c1ccc(F)cc1F | 0.0156 (≈ 0.0362 µM) | – | – | – | – | – | – | – | 0.0156 (≈ 0.0362 µM) | 16 (≈ 37.1 µM) | – |
| C[C@@H](n1cc(-c2ccc(F)cc2)nn1)[C@](O)(Cn1cncn1)c1ccc(F)cc1F | 0.0625 (≈ 0.151 µM) | – | – | – | – | – | – | – | 0.0625 (≈ 0.151 µM) | 32 (≈ 77.2 µM) | – |
| Cc1ccc(-c2cn([C@H](C)[C@](O)(Cn3cncn3)c3ccc(F)cc3F)nn2)cc1 | 0.0625 (≈ 0.152 µM) | – | – | – | – | – | – | – | 0.125 (≈ 0.305 µM) | > 64 | – |
| C[C@@H](N(Cc1ccccc1)C1CC1)[C@](O)(Cn1cncn1)c1ccc(F)cc1F | 8 (≈ 20.1 µM) | – | – | – | – | – | – | – | 8 (≈ 20.1 µM) | 8 (≈ 20.1 µM) | – |
| C[C@@H](N1CCOCC1)[C@](O)(Cn1cncn1)c1ccc(F)cc1F | 0.0156 (≈ 0.0461 µM) | 0.0156 (≈ 0.0461 µM) | 0.0625 (≈ 0.185 µM) | 0.5 (≈ 1.48 µM) | 0.0625 (≈ 0.185 µM) | 0.5 (≈ 1.48 µM) | 0.0312 (≈ 0.0924 µM) | 0.0625 (≈ 0.185 µM) | 0.0312 (≈ 0.0924 µM) | 0.125 (≈ 0.369 µM) | Active |
| CCCCc1ccc(-c2cn([C@H](C)[C@](O)(Cn3cncn3)c3ccc(F)cc3F)nn2)cc1 | 8 (≈ 17.7 µM) | – | – | – | – | – | – | – | 4 (≈ 8.84 µM) | > 64 | – |
| C[C@@H](n1cc(-c2ccc(Cl)cc2)nn1)[C@](O)(Cn1cncn1)c1ccc(F)cc1F | 0.0156 (≈ 0.0362 µM) | – | – | – | – | – | – | – | 0.125 (≈ 0.29 µM) | 32 (≈ 74.3 µM) | – |
| Cc1ccc(CN(C2CC2)[C@H](C)[C@](O)(Cn2cncn2)c2ccc(F)cc2F)cc1 | 5 (≈ 12.1 µM) | – | – | – | – | – | – | – | 8 (≈ 19.4 µM) | > 64 | – |
| C[C@@H](n1cc(-c2cccs2)nn1)[C@](O)(Cn1cncn1)c1ccc(F)cc1F | 0.0625 (≈ 0.155 µM) | – | – | – | – | – | – | – | 0.0625 (≈ 0.155 µM) | 16 (≈ 39.8 µM) | – |
| C[C@@H](n1cc(-c2cccc(N)c2)nn1)[C@](O)(Cn1cncn1)c1ccc(F)cc1F | 1 (≈ 2.43 µM) | – | – | – | – | – | – | – | 0.5 (≈ 1.22 µM) | > 64 | – |
| CCCN[C@H](C)[C@](O)(Cn1cncn1)c1ccc(F)cc1F | 0.0625 (≈ 0.201 µM) | – | – | – | – | – | – | – | 0.125 (≈ 0.403 µM) | 8 (≈ 25.8 µM) | – |
| C[C@@H](n1cc(-c2cccc(F)c2)nn1)[C@](O)(Cn1cncn1)c1ccc(F)cc1F | 0.0625 (≈ 0.151 µM) | – | – | – | – | – | – | – | 0.25 (≈ 0.603 µM) | > 64 | – |
| CCN1CCN([C@H](C)[C@](O)(Cn2cncn2)c2ccc(F)cc2F)CC1 | 2 (≈ 5.47 µM) | – | – | – | – | – | – | – | 2 (≈ 5.47 µM) | 64 (≈ 175 µM) | – |
| C[C@@H](n1cc(-c2ccsc2)nn1)[C@](O)(Cn1cncn1)c1ccc(F)cc1F | 0.0625 (≈ 0.155 µM) | – | – | – | – | – | – | – | 0.0625 (≈ 0.155 µM) | 4 (≈ 9.94 µM) | – |

From ChEMBL document CHEMBL4138173, “Molecular docking, design, synthesis and antifungal activity study of novel triazole derivatives” (2018)
